Key:
[1] = species: Homo sapiens; assay: Cytotoxicity against Normal human diploid cells (human foreskin fibroblasts cells); conditions: Fibroblast
[2] = tested on: L1210; assay: Antiproliferative testing in vitro and its ability to inhibit the growth of L1210 murine leukemia cells determined at a concentration of 10 uM.; type: functional, Mus musculus; set-up: scale not given: the % may be the effect or the level left
In short: (§1)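 L1210 mouse leukemia cells grown in static suspension culture in Fischer's medium for 3 days with test compound. Growth rate was taken as the slope of semilog cell number versus time, expressed as control doubling time as percent of treated doubling time, i.e. treated growth relative to control.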

[3] = tested on: Human alphaherpesvirus 1; assay: Antiviral activity was determined against Herpes simplex virus type 1 by Plaque-reduction assay; type: functional, organism-based
In short: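 BSC-1 monolayers (MEM with Earle's salts, 10% FBS) infected with HSV-1 strain S-148, about 100 PFU per 0.2 mL; compound dissolved in overlay medium; plaques counted. IC50 by regression of percent inhibition on log concentration. Acyclovir or ganciclovir positive control, with sets rejected beyond 1.5 SD of control mean.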

[4] = tested on: Human betaherpesvirus 5; assay: Antiviral activity against Human cytomegalovirus in a plaque-reduction assay; type: functional, organism-based
In short: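 HFF monolayers (MEM with Earle's salts, 10% FBS) infected with plaque-purified Towne strain HCMV, about 50 PFU per 0.2 mL inoculum; compound dissolved in overlay medium; plaques counted. IC50 from linear regression of percent inhibition against log concentration. Ganciclovir or acyclovir positive control run; sets rejected if control deviated >1.5 SD from its mean.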

[5] = Cytotoxicity against Monkey kidney cells(BSC-1 cells); type: cell-based; conditions: Cercopithecidae
[6] = Cytotoxicity against human neoplastic cell line (KB); type: cell-based
In short: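 KB cells (MEM with Hank's salts, 5% FBS) exposed to compound; incorporation of radioactive precursors, including [3H]dThd, into DNA, RNA and protein measured. An IC50 for each was obtained by regression on log concentration, and the three IC50s were averaged. Averages of two to four experiments.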

[7] = tested on: L1210; assay: Antiproliferative testing in vitro and its ability to inhibit the growth of L1210 murine leukemia cells determined at a concentration of 100 uM.; type: functional, Mus musculus; in short: as §1
[8] = tested on: L1210; assay: Antiproliferative testing in vitro and its ability to inhibit the growth of L1210 murine leukemia cells determined at a concentration of 10 uM.; set-up: scale not given: the % may be the effect or the level left

## COC(=N)c1cn(COCCO)c2ncnc(N)c12
[1]
  IC50: > 100 µM
[2]
  Control: 108%
[3]
  IC50: > 100 µM
[4]
  IC50: > 100 µM
[5]
  IC50: > 100 µM

## NC(=O)c1cn(COCCO)c2ncnc(N)c12
[1]
  IC50: > 320 µM
[6]
  IC50: > 100 µM
[3]
  IC50: > 100 µM
[7]
  Growth rate, % of control: 100%
[4]
  IC50: > 320 µM
[5]
  IC50: > 100 µM

## Nc1ncnc2c1ccn2COCCO
[1]
  IC50: > 100 µM
[6]
  IC50: > 320 µM
[3]
  IC50: > 100 µM
[4]
  IC50: > 100 µM
[5]
  IC50: > 100 µM

## Nc1nc2c(ncn2COC(CO)CO)c(=O)[nH]1 [GANCICLOVIR]
[1]
  IC50: > 100 µM
[6]
  IC50: 1000 µM
[3]
  IC50: 2.3 µM
[4]
  IC50: 7.9 µM
[5]
  IC50: > 100 µM

## CC(=O)OCCOCn1cc(C#N)c2c(N)ncnc21
[1]
  IC50: > 100 µM
[3]
  IC50: > 100 µM
[4]
  IC50: > 100 µM
[5]
  IC50: > 100 µM

## N#Cc1cnc2n(COCCO)cnc(N)c1-2
[1]
  IC50: > 320 µM
[3]
  IC50: > 100 µM
[4]
  IC50: > 320 µM
[5]
  IC50: > 100 µM

## NNC(=O)c1cn(COCCO)c2ncnc(N)c12
[1]
  IC50: > 100 µM
[3]
  IC50: > 100 µM
[7]
  Growth rate, % of control: 92%
[4]
  IC50: > 100 µM
[5]
  IC50: > 100 µM

## NC(=NO)c1cn(COCCO)c2ncnc(N)c12
[1]
  IC50: > 100 µM
[3]
  IC50: > 100 µM
[7]
  Growth rate, % of control: 89%
[4]
  IC50: > 100 µM
[5]
  IC50: > 100 µM

## Nc1nc2c(ncn2COCCO)c(=O)[nH]1 [ACYCLOVIR]
[1]
  IC50: > 100 µM
[6]
  IC50: > 100 µM
[3]
  IC50: 3.9 µM
[5]
  IC50: > 100 µM

## NC(=S)c1cn(COCCO)c2ncnc(N)c12
[1]
  IC50: 100 µM
[6]
  IC50: > 100 µM
[3]
  IC50: > 100 µM
[8]
  Control: 93%
[4]
  IC50: 11 µM
[5]
  IC50: > 100 µM

## N#Cc1cn(COCCO)c2ncnc(N)c12
[1]
  IC50: > 100 µM
[6]
  IC50: > 100 µM
[3]
  IC50: > 320 µM
[7]
  Growth rate, % of control: 100%
[4]
  IC50: > 100 µM
[5]
  IC50: > 320 µM

Source: ChEMBL document CHEMBL1124509, “Synthesis, cytotoxicity, and antiviral activity of certain 7-[(2-hydroxyethoxy)methyl]pyrrolo[2,3-d]pyrimidine nucleosides related to toyocamycin and sangivamycin” (J Med Chem, 1989)
